Assay results published in ChEMBL document CHEMBL3525913, “Metabolism-dependent inhibition of CYP3A4 by lapatinib: evidence for formation of a metabolic intermediate complex with a nitroso/oxime metabolite formed via a nitrone intermediate” (Drug Metab Dispos, 2013).

Tests used:
Liver microsome [1] = test: Drug level in human liver microsomes treated with lapatinib at 50 uM by LC/MS/MS analysis; type: ADME
Method in brief: (§1)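 Lapatinib 50 μM (added in DMSO) incubated 30 min at 37°C in 100 mM potassium phosphate pH 7.4 with HLM 1 mg/mL or recombinant CYP3A4+b5 / CYP3A5+b5 100 pmol/mL. Reaction started with NADPH 1 mM. Protein re-isolated by ultracentrifugation (100,000 x g, 4°C, 60 min), washed (KCl/EDTA), resuspended in phosphate buffer, ±2 mM ferricyanide 10 min 37°C, quenched with acetonitrile, then high-resolution LC/MS profiling.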

Cytochrome P450 3A4 [2] = biological target: T1, Cytochrome P450 3A4 (Homo sapiens, UniProt P08684); test: Activity of recombinant CYP3A4 (unknown origin) assessed as compound formation treated with lapatinib at 50 uM by LC/MS/MS analysis; type: ADME; conditions: recombinant enzyme; method in brief: as §1
[3] = Retention time of the compound by LC/MS/MS analysis relative to lapatinib; type: physicochemical
Method in brief: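 Phenyl UPLC column (1.7 μm, 2.1 x 100 mm), 0.1% formic acid in water/acetonitrile, 0.4 mL/min. Gradient: 10% organic for 1 min, to 90% over 13 min, held 0.5 min. Detection by accurate-mass MS. Retention times expressed relative to lapatinib.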

Cytochrome P450 3A5 [4] = biological target: T2, Cytochrome P450 3A5 (Homo sapiens, UniProt P20815); test: Activity of recombinant CYP3A5 (unknown origin) assessed as compound formation treated with lapatinib at 50 uM by LC/MS/MS analysis; type: ADME; conditions: recombinant enzyme; method in brief: as §1
Liver microsome [5] = test: Drug metabolism in human liver microsomes assessed as N-(3-chloro-4-(3-fluorobenzyloxy)phenyl)-6-(5-((hydroxy(2 (methylsulfonyl)ethyl)amino)methyl)furan-2-yl)quinazolin-4-amine formation at 50 uM for 30 mins by LC/MS/MS analysis; type: ADME; conditions: 0.5 h; method in brief: as §1
Liver microsome [6] = test: Drug metabolism in human liver microsomes assessed as 5-(4-(3-chloro-4-(3-fluorobenzyloxy)phenylamino)quinazolin-6-yl)furan-2-carbaldehyde oxime formation at 50 uM for 30 mins by LC/MS/MS analysis; type: ADME; conditions: 0.5 h; method in brief: as §1
Liver microsome [7] = test: Drug metabolism in human liver microsomes assessed as N-((5-(4-(3-chloro-Drug metabolism in human liver microsomes assessed as 5-(4-(3-chloro-4-(3-fluorobenzyloxy)phenylamino)quinazolin-6-yl)furan-2-carbaldehyde formation at 50 uM for 30 mins by LC/MS/MS analysis; type: ADME; conditions: 0.5 h; method in brief: as §1
Cytochrome P450 3A4 [8] = biological target: T1, Cytochrome P450 3A4; test: Activity of recombinant CYP3A4 (unknown origin) assessed as 2-chloro-4-(6-(5-((2-(methylsulfonyl)ethylamino)methyl)furan-2-yl)quinazolin-4-ylamino)phenol formation at 50 uM for 30 mins by LC/MS/MS analysis; type: ADME; conditions: recombinant enzyme, 0.5 h; method in brief: as §1
Cytochrome P450 3A4 [9] = biological target: T1, Cytochrome P450 3A4; test: Activity of recombinant CYP3A4 (unknown origin) assessed as N-((5-(4-(3-chloro-4-(3-fluorobenzyloxy)phenylamino)quinazolin-6-yl)furan-2-yl)methylene)-2-(methylsulfonyl)ethanamine oxide formation at 50 uM for 30 mins by LC/MS/MS analysis; type: ADME; conditions: recombinant enzyme, 0.5 h; method in brief: as §1
Cytochrome P450 3A4 [10] = biological target: T1, Cytochrome P450 3A4; test: Activity of recombinant CYP3A4 (unknown origin) assessed as (5-(4-(3-chloro-4-(3-fluorobenzyloxy)phenylamino)quinazolin-6-yl)furan-2-yl)methanol formation at 50 uM for 30 mins by LC/MS/MS analysis; type: ADME; conditions: recombinant enzyme, 0.5 h; method in brief: as §1
Cytochrome P450 3A4 [11] = biological target: T1, Cytochrome P450 3A4; test: Activity of recombinant CYP3A4 (unknown origin) assessed as N-(3-chloro-4-(3-fluorobenzyloxy)phenyl)-6-(5-((hydroxy(2 (methylsulfonyl)ethyl)amino)methyl)furan-2-yl)quinazolin-4-amine formation at 50 uM for 30 mins by LC/MS/MS analysis; type: ADME; conditions: recombinant enzyme, 0.5 h; method in brief: as §1
Cytochrome P450 3A4 [12] = biological target: T1, Cytochrome P450 3A4; test: Activity of recombinant CYP3A4 (unknown origin) assessed as 5-(4-(3-chloro-4-(3-fluorobenzyloxy)phenylamino)quinazolin-6-yl)furan-2-carbaldehyde oxime formation at 50 uM for 30 mins by LC/MS/MS analysis; type: ADME; conditions: recombinant enzyme, 0.5 h; method in brief: as §1
Cytochrome P450 3A4 [13] = biological target: T1, Cytochrome P450 3A4; test: Activity of recombinant CYP3A4 (unknown origin) assessed as 5-(4-(3-chloro-4-(3-fluorobenzyloxy)phenylamino)quinazolin-6-yl)furan-2-carbaldehyde formation at 50 uM for 30 mins by LC/MS/MS analysis; type: ADME; conditions: recombinant enzyme, 0.5 h; method in brief: as §1
Cytochrome P450 3A5 [14] = biological target: T2, Cytochrome P450 3A5; test: Activity of recombinant CYP3A5 (unknown origin) assessed as 2-chloro-4-(6-(5-((2-(methylsulfonyl)ethylamino)methyl)furan-2-yl)quinazolin-4-ylamino)phenol formation at 50 uM for 30 mins by LC/MS/MS analysis; type: ADME; conditions: recombinant enzyme, 0.5 h; method in brief: as §1
Cytochrome P450 3A5 [15] = biological target: T2, Cytochrome P450 3A5; test: Activity of recombinant CYP3A5 (unknown origin) assessed as 2-chloro-4-(6-(5-(hydroxy(2-(methylsulfonyl)ethylamino)methyl)furan-2-yl)quinazolin-4-ylamino)phenol formation at 50 uM for 30 mins by LC/MS/MS analysis; type: ADME; conditions: recombinant enzyme, 0.5 h; method in brief: as §1
Cytochrome P450 3A5 [16] = biological target: T2, Cytochrome P450 3A5; test: Activity of recombinant CYP3A5 (unknown origin) assessed as 6-(5-(aminomethyl)furan-2-yl)-N-(3-chloro-4-(3-fluorobenzyloxy)phenyl)quinazolin-4-amine formation at 50 uM for 30 mins by LC/MS/MS analysis; type: ADME; conditions: recombinant enzyme, 0.5 h; method in brief: as §1
Cytochrome P450 3A5 [17] = biological target: T2, Cytochrome P450 3A5; test: Activity of recombinant CYP3A5 (unknown origin) assessed as N-((5-(4-(3-chloro-4-(3-fluorobenzyloxy)phenylamino)quinazolin-6-yl)furan-2-yl)methylene)-2-(methylsulfonyl)ethanamine oxide formation at 50 uM for 30 mins by LC/MS/MS analysis; type: ADME; conditions: recombinant enzyme, 0.5 h; method in brief: as §1
Cytochrome P450 3A5 [18] = biological target: T2, Cytochrome P450 3A5; test: Activity of recombinant CYP3A5 (unknown origin) assessed as (5-(4-(3-chloro-4-(3-fluorobenzyloxy)phenylamino)quinazolin-6-yl)furan-2-yl)methanol formation at 50 uM for 30 mins by LC/MS/MS analysis; type: ADME; conditions: recombinant enzyme, 0.5 h; method in brief: as §1
Cytochrome P450 3A5 [19] = biological target: T2, Cytochrome P450 3A5; test: Activity of recombinant CYP3A5 (unknown origin) assessed as N-(3-chloro-4-(3-fluorobenzyloxy)phenyl)-6-(5-((hydroxy(2 (methylsulfonyl)ethyl)amino)methyl)furan-2-yl)quinazolin-4-amine formation at 50 uM for 30 mins by LC/MS/MS analysis; type: ADME; conditions: recombinant enzyme, 0.5 h; method in brief: as §1
Cytochrome P450 3A5 [20] = biological target: T2, Cytochrome P450 3A5; test: Activity of recombinant CYP3A5 (unknown origin) assessed as 5-(4-(3-chloro-4-(3-fluorobenzyloxy)phenylamino)quinazolin-6-yl)furan-2-carbaldehyde oxime formation at 50 uM for 30 mins by LC/MS/MS analysis; type: ADME; conditions: recombinant enzyme, 0.5 h; method in brief: as §1
Cytochrome P450 3A5 [21] = biological target: T2, Cytochrome P450 3A5; test: Activity of recombinant CYP3A5 (unknown origin) assessed as 5-(4-(3-chloro-4-(3-fluorobenzyloxy)phenylamino)quinazolin-6-yl)furan-2-carbaldehyde formation at 50 uM for 30 mins by LC/MS/MS analysis; type: ADME; conditions: recombinant enzyme, 0.5 h; method in brief: as §1
Cytochrome P450 3A4 [22] = biological target: T1, Cytochrome P450 3A4; test: Activity of recombinant CYP3A4 (unknown origin) assessed as 6-(5-(aminomethyl)furan-2-yl)-N-(3-chloro-4-(3-fluorobenzyloxy)phenyl)quinazolin-4-amine formation at 50 uM for 30 mins by LC/MS/MS analysis; type: ADME; conditions: recombinant enzyme, 0.5 h; method in brief: as §1
Cytochrome P450 3A4 [23] = biological target: T1, Cytochrome P450 3A4; test: Activity of recombinant CYP3A4 (unknown origin) assessed as 2-chloro-4-(6-(5-(hydroxy(2-(methylsulfonyl)ethylamino)methyl)furan-2-yl)quinazolin-4-ylamino)phenol formation at 50 uM for 30 mins by LC/MS/MS analysis; type: ADME; conditions: recombinant enzyme, 0.5 h; method in brief: as §1
Liver microsome [24] = test: Drug metabolism in human liver microsomes assessed as 2-chloro-4-(6-(5-((2-(methylsulfonyl)ethylamino)methyl)furan-2-yl)quinazolin-4-ylamino)phenol formation at 50 uM for 30 mins by LC/MS/MS analysis; type: ADME; conditions: 0.5 h; method in brief: as §1
Liver microsome [25] = test: Drug metabolism in human liver microsomes assessed as 2-chloro-4-(6-(5-(hydroxy(2-(methylsulfonyl)ethylamino)methyl)furan-2-yl)quinazolin-4-ylamino)phenol formation at 50 uM for 30 mins by LC/MS/MS analysis; type: ADME; conditions: 0.5 h; method in brief: as §1
Liver microsome [26] = test: Drug metabolism in human liver microsomes assessed as 6-(5-(aminomethyl)furan-2-yl)-N-(3-chloro-4-(3-fluorobenzyloxy)phenyl)quinazolin-4-amine formation at 50 uM for 30 mins by LC/MS/MS analysis; type: ADME; conditions: 0.5 h; method in brief: as §1
Liver microsome [27] = test: Drug metabolism in human liver microsomes assessed as N-((5-(4-(3-chloro-4-(3-fluorobenzyloxy)phenylamino)quinazolin-6-yl)furan-2-yl)methylene)-2-(methylsulfonyl)ethanamine oxide formation at 50 uM for 30 mins by LC/MS/MS analysis; type: ADME; conditions: 0.5 h; method in brief: as §1
Liver microsome [28] = test: Drug metabolism in human liver microsomes assessed as (5-(4-(3-chloro-4-(3-fluorobenzyloxy)phenylamino)quinazolin-6-yl)furan-2-yl)methanol formation at 50 uM for 30 mins by LC/MS/MS analysis; type: ADME; conditions: 0.5 h; method in brief: as §1
CYP3A4 [29] = biological target: T3, CYP3A4 (Homo sapiens, UniProt P08684); test: Inhibition of CYP3A4-mediated midazolam 1-hydroxylation in human liver microsomes at 50 uM; type: ADME; conditions: probe midazolam (1-hydroxylation)
Method in brief: (§2)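 30 min preincubation with 50 μM test compound (DMSO) and 1 mM NADPH at 37°C in 100 mM potassium phosphate, pH 7.4. Enzyme source was HLM at 1 mg/mL or recombinant CYP3A4 + b5 at 100 pmol/mL. Residual activity assayed with midazolam (30 μM; 5 min; 37°C) at 0.05 mg/mL. 1'-hydroxymidazolam quantified by LC/MS/MS and normalised to solvent controls.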

CYP3A4 [30] = biological target: T3, CYP3A4; test: Inhibition of recombinant CYP3A4 (unknown origin)-mediated midazolam 1-hydroxylation at 50 uM; type: ADME; conditions: recombinant CYP3A4, probe midazolam (1-hydroxylation); method in brief: as §2
CYP3A5 = CYP3A5 (Homo sapiens, UniProt P20815); test: Inhibition of recombinant CYP3A5 (unknown origin)-mediated midazolam 1-hydroxylation at 50 uM; type: ADME; conditions: recombinant CYP3A5, probe midazolam (1-hydroxylation)
Method in brief: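 Recombinant CYP3A5+b5 (100 pmol/mL) preincubated 30 min at 37°C, pH 7.4, with lapatinib 50 μM and 1 mM NADPH. Solvent controls run alongside. Residual activity measured as midazolam (30 μM, 5 min, 37°C) 1'-hydroxylation by LC/MS/MS at 0.05 mg/mL. Measured directly and after ultracentrifugation (100,000 x g, 60 min) with or without 2 mM ferricyanide (10 min). Normalized to solvent control.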

Cytochrome P450 3A5 [31] = biological target: T2, Cytochrome P450 3A5; test: Inhibition of recombinant CYP3A5 (unknown origin)-mediated midazolam 1-hydroxylation at 50 uM in presence of 2 mM ferricyanide; type: ADME; conditions: recombinant enzyme
Method in brief: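 Recombinant CYP3A5 + b5 (100 pmol/mL) preincubated 30 min at 37°C with test compound (50 μM) in 100 mM potassium phosphate pH 7.4, started with 1 mM NADPH. Then potassium ferricyanide (2 mM final) for 10 min at 37°C, ultracentrifugation, pellet washed. Residual midazolam (30 μM, 5 min, 37°C) 1'-hydroxylation measured by LC/MS/MS, normalized to solvent controls.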

T2 sequence (P20815 whole entry): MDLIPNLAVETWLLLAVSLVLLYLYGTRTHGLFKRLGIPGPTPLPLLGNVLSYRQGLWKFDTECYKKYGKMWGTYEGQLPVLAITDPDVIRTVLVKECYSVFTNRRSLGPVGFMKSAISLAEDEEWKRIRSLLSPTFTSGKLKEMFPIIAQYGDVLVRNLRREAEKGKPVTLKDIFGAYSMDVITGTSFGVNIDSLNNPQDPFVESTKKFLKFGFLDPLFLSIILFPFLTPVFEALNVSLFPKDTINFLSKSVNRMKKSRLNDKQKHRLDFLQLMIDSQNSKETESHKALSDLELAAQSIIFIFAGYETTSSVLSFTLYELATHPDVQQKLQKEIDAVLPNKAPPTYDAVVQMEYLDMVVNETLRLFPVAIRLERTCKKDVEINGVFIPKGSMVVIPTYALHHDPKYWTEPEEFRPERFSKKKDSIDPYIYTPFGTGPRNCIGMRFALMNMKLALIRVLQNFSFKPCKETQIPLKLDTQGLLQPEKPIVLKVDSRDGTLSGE
T1 sequence (P08684 whole entry): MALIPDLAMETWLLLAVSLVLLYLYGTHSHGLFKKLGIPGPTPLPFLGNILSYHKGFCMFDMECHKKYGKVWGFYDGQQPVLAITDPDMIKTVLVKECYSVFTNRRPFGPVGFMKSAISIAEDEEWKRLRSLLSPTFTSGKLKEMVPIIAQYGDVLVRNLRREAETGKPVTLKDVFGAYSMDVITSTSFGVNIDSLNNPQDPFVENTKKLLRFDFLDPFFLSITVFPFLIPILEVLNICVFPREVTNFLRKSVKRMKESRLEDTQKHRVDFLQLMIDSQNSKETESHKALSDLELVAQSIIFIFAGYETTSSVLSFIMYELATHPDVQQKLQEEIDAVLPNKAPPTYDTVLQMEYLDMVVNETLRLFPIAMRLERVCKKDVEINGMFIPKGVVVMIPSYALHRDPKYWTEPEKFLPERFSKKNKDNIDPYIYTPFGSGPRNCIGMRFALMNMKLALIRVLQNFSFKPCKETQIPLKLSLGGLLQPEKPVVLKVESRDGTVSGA
T3 sequence (P08684 whole entry): as above
CYP3A5, sequence (P20815 whole entry): as the sequence (P20815 whole entry) above

CS(=O)(=O)CCNC(O)c1ccc(-c2ccc3ncnc(Nc4ccc(O)c(Cl)c4)c3c2)o1 (stereo unspecified)
metabolite_detected: Drug metabolism (Liver microsome [1]) | Drug metabolism (Cytochrome P450 3A4 [2]) | Drug metabolism (Cytochrome P450 3A5 [4])
0.78: Ratio [3]

OCc1ccc(-c2ccc3ncnc(Nc4ccc(OCc5cccc(F)c5)c(Cl)c4)c3c2)o1
1.13: Ratio [3]
metabolite_detected: Drug metabolism (Liver microsome [1]) | Drug metabolism (Cytochrome P450 3A4 [2]) | Drug metabolism (Cytochrome P450 3A5 [4])

CS(=O)(=O)CCNCc1ccc(-c2ccc3ncnc(Nc4ccc(OCc5cccc(F)c5)c(Cl)c4)c3c2)o1 [LAPATINIB]
45%: inhibition at 50 µM (CYP3A4 [29]) | inhibition at 50 µM (CYP3A4 [30])
Active: inhibition (INH) (Cytochrome P450 3A5 [31])
metabolite_detected: Drug metabolism (Liver microsome [5]) | Drug metabolism (Liver microsome [6]) | Drug metabolism (Liver microsome [7]) | Drug metabolism (Cytochrome P450 3A4 [8]) | Drug metabolism (Cytochrome P450 3A4 [9]) | Drug metabolism (Cytochrome P450 3A4 [10]) | Drug metabolism (Cytochrome P450 3A4 [11]) | Drug metabolism (Cytochrome P450 3A4 [12]) | Drug metabolism (Cytochrome P450 3A4 [13]) | Drug metabolism (Cytochrome P450 3A5 [14]) | Drug metabolism (Cytochrome P450 3A5 [15]) | Drug metabolism (Cytochrome P450 3A5 [16]) | Drug metabolism (Cytochrome P450 3A5 [17]) | Drug metabolism (Cytochrome P450 3A5 [18]) | Drug metabolism (Cytochrome P450 3A5 [19]) | Drug metabolism (Cytochrome P450 3A5 [20]) | Drug metabolism (Cytochrome P450 3A5 [21]) | Drug metabolism (Cytochrome P450 3A4 [22]) | Drug metabolism (Cytochrome P450 3A4 [23]) | Drug metabolism (Liver microsome [24]) | Drug metabolism (Liver microsome [25]) | Drug metabolism (Liver microsome [26]) | Drug metabolism (Liver microsome [27]) | Drug metabolism (Liver microsome [28])
< 15%: inhibition at 50 µM (CYP3A5)
